The test system of assay [1] is U-937. Briefly: Cytotoxicity against human U937 cells after 3 days by trypan blue exclusion assay. In kind it is functional, cell-based. The gist of the method:
(§1)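 U937 and P19 cells treated with compound. Cell death scored by trypan blue exclusion, with cells scraped, suspended in 0.25% w/v trypan blue in PBS and counted in a Malassez cell. IC50 is the concentration giving 50% cytotoxicity.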

The subject of assay [2] is P19. Briefly: Cytotoxicity against mouse P19 cells after 3 days by trypan blue exclusion assay. Format: functional, cell-based. The gist of the method:
as §1

Assay [3] deals with P19. Briefly: Induction of dendrite out growth in IL-4/GMCSF-stimulated mouse P19 cells assessed as dendrite length at 100 nM after 48 hrs by light microscopy. In kind it is functional.
Assay [4] relates to U-937. Briefly: Induction of dendrite out growth in IL-4/GMCSF-stimulated human U937 cells assessed as dendrite length at 100 nM after 48 hrs by light microscopy. In kind it is functional. The gist of the method: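 U937 cells at 1.1 × 10⁶ cells/mL were primed with 10 ng/mL PMA for 48 h in RPMI with 10% heat-inactivated serum. Adherent cells were then given 100 ng/mL IL-4 plus 100 ng/mL GM-CSF or 100 nM compound for 48 h. Dendrite length scored by light microscopy, from none to over 100 μm with a contact network.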

The test system of assay [5] is U-937. Briefly: Cytotoxicity against human U937 cells up to 20 uM after 3 days by trypan blue exclusion assay. Format: functional, cell-based. The gist of the method:
as §1

Assay [6] has as its system P19. Briefly: Cytotoxicity against mouse P19 cells up to 20 uM after 3 days by trypan blue exclusion assay. In kind it is functional, cell-based. The essentials:
as §1

Where [7] appears, read: Homo sapiens, U-937, 72 h, read-out: IC50.
The mark [8] stands for this setting: Mus musculus, P19, 72 h, read-out: IC50.

By IC50 is commonly meant the point on the concentration scale where inhibition reaches its midpoint.

Activity calls are given as the source filed them. The calls are words filed in the database; no cut-off is given here.

Take `CC(C)CCC[C@@H](C)[C@H]1CC[C@H]2C3=C[C@@H](NCCCCN)[C@@]4(O)C[C@@H](O)CC[C@]4(C)[C@H]3CC[C@]12C`: the half-inhibitory concentration (IC50) with U-937 [1] (setting [7]) worked out at 2.6 µM; in the assay on P19 [2] (setting [8]), 2.8 µM. Besides, the Activity worked out at 50 um with P19 [3] and 5 um with U-937 [4].

`CC(C)CCC[C@@H](C)[C@H]1CC[C@H]2C3=C[C@@H](NCCCCNCCCN)[C@@]4(O)C[C@@H](O)CC[C@]4(C)[C@H]3CC[C@]12C`: the IC50 entry in the assay on U-937 [1] (u-937) and in the assay on P19 [2] (p19) was “Not Active” each time. Also, the figures for the Activity in the assay on P19 [3] and in the assay with U-937 [4] were 50 um and less than 5 um, respectively.

In the case of `CC[C@H](CC[C@@H](C)[C@H]1CC[C@H]2[C@@H]3C[C@@H](NCCc4c[nH]cn4)[C@@]4(O)C[C@@H](O)CC[C@]4(C)[C@H]3CC[C@]12C)C(C)C`, the IC50 is 1.1 µM with U-937 [1] (setting [7]) and 2.5 µM in the assay with P19 [2] (setting [8]). For the same molecule, the Activity with P19 [3] and in the assay with U-937 [4] was 50 um throughout.

Take `CCCC(=O)O[C@H]1CC[C@]2(C)[C@H]3CC[C@]4(C)[C@@H]([C@H](C)CCCC(C)C)CC[C@H]4[C@@H]3C[C@@H](NCCc3c[nH]cn3)[C@@]2(O)C1`: the IC50 in the assay with U-937 [1] (setting [7]) is 8.2 µM; in the assay on P19 [2] (setting [8]) it was 9.4 µM. Also, the outcome in the assay with P19 [3] and with U-937 [4] was inactive.

`CC(C)CCC[C@@H](C)[C@H]1CC[C@H]2[C@@H]3C[C@@H](NCCCCN)[C@@]4(O)C[C@@H](O)CC[C@]4(C)[C@H]3CC[C@]12C`: the IC50 in the assay on U-937 [1] (setting [7]) stood at 2.1 µM; in the assay on P19 [2] (setting [8]), 2.6 µM. Moreover, the Activity in the assay on P19 [3] was determined as 10 um; in the assay with U-937 [4] it was 5 um.

As to `CC(C)CCC[C@@H](C)[C@H]1CC[C@H]2C3=C[C@@H](NCCCNCCCCNCCCN)[C@@]4(O)C[C@@H](O)CC[C@]4(C)[C@H]3CC[C@]12C`, the IC50 entry with U-937 [1] (u-937) and in the assay with P19 [2] (p19) was “Not Active” throughout. The Activity in the assay on P19 [3] was 10 um; with U-937 [4] it was less than 5 um.

For the molecule `NCCc1c[nH]cn1` [HISTAMINE], the IC50 entry with U-937 [1] (u-937) and in the assay with P19 [2] (p19) was “Not Active” throughout. Moreover, the result with P19 [3] and with U-937 [4] was inactive.

Consider `NCCCCN` [PUTRESCINE], for which the IC50 result in the assay with U-937 [1] (u-937) and in the assay on P19 [2] (p19) was “Not Active” each time. The outcome in the assay on P19 [3] and with U-937 [4] was inactive.

For `CC(C)CCC[C@@H](C)[C@H]1CC[C@H]2[C@@H]3CC=C4C[C@@H](O)CC[C@]4(C)[C@H]3CC[C@]12C` [CHOLESTEROL], the IC50 result with U-937 [1] (u-937) and in the assay on P19 [2] (p19) was “Not Active” throughout. For the same molecule, the result with P19 [3] and in the assay on U-937 [4] was inactive.

On to `CC(C)CCC[C@@H](C)[C@H]1CC[C@H]2C3=C[C@@H](NCCc4c[nH]cn4)[C@@]4(O)C[C@@H](O)CC[C@]4(C)[C@H]3CC[C@]12C`, for which the values for the IC50 with U-937 [1] (setting [7]) and in the assay with P19 [2] (setting [8]) were 7.6 µM and 5.3 µM, respectively. Besides, the Activity was 5 um with P19 [3] and less than 5 um in the assay on U-937 [4].

Consider `CC(=O)O[C@H]1CC[C@]2(C)[C@H]3CC[C@]4(C)[C@@H]([C@H](C)CCCC(C)C)CC[C@H]4[C@@H]3C[C@@H](NCCc3c[nH]cn3)[C@@]2(O)C1`, for which the figures for the IC50 in the assay with U-937 [1] (setting [7]) and in the assay on P19 [2] (setting [8]) were 0.9 µM and 2.5 µM, respectively. For the same molecule, the Activity in the assay with P19 [3] and with U-937 [4] was 50 um throughout.

On to `CC[C@H](CC[C@@H](C)[C@H]1CC[C@H]2[C@@H]3C[C@@H]4O[C@@]45C[C@@H](O)CC[C@]5(C)[C@H]3CC[C@]12C)C(C)C`, for which the IC50 entry in the assay on U-937 [1] (u-937) and in the assay with P19 [2] (p19) was “Not Active” in each case. Also, the outcome in the assay with P19 [3] and in the assay on U-937 [4] was inactive.

Turning to `NCCCCNCCCN` [SPERMIDINE], the IC50 result with U-937 [1] (u-937) and in the assay with P19 [2] (p19) was “Not Active” each time. Moreover, the outcome in the assay on P19 [3] and in the assay with U-937 [4] was inactive.

Regarding `C[C@]12CC[C@H]3[C@@H](C[C@@H](NCCc4c[nH]cn4)[C@@]4(O)C[C@@H](O)CC[C@]34C)[C@@H]1CC[C@@H]2O`, the IC50 in the assay on U-937 [1] (setting [7]) is 9.8 µM; with P19 [2] (setting [8]), 7.3 µM. The result with P19 [3] and in the assay on U-937 [4] was inactive.

For the molecule `CCCC(=O)O[C@H]1CC[C@]2(C)[C@H]3CC[C@]4(C)[C@@H]([C@H](C)CCCC(C)C)CC[C@H]4[C@@H]3C[C@@H]3O[C@@]32C1`, the IC50 entry in the assay on U-937 [1] (u-937) and with P19 [2] (p19) was “Not Active” each time. For the same molecule, the outcome in the assay with P19 [3] and in the assay on U-937 [4] was inactive.

As for `CC(C)CCC[C@@H](C)[C@H]1CC[C@H]2[C@@H]3C[C@@H](NCCCCNCCCN)[C@@]4(O)C[C@@H](O)CC[C@]4(C)[C@H]3CC[C@]12C`, the IC50 result in the assay with U-937 [1] (u-937) and in the assay on P19 [2] (p19) was “Not Active” in each case. For the same molecule, the outcome with U-937 [5] and in the assay with P19 [6] was inactive. For the same molecule, the Activity in the assay with P19 [3] is reported as 50 um; in the assay on U-937 [4], less than 5 um.

For `CC(C)CCC[C@@H](C)[C@H]1CC[C@H]2[C@@H]3C[C@@H](NCCCNCCCCN)[C@@]4(O)C[C@@H](O)CC[C@]4(C)[C@H]3CC[C@]12C`, the IC50 entry in the assay with U-937 [1] (u-937) and with P19 [2] (p19) was “Not Active” each time. In addition, the Activity in the assay on P19 [3] is on record as 50 um; in the assay on U-937 [4], less than 5 um.

As for `CC(=O)O[C@H]1CC[C@]2(C)[C@H]3CC[C@]4(C)[C@@H]([C@H](C)CCCC(C)C)CC[C@H]4[C@@H]3C[C@@H]3O[C@@]32C1`, the IC50 result in the assay on U-937 [1] (u-937) and with P19 [2] (p19) was “Not Active” each time. For the same molecule, the outcome in the assay with P19 [3] and in the assay on U-937 [4] was inactive.

Consider `CC(C)CCC[C@@H](C)[C@H]1CC[C@H]2C3=C[C@@H]4O[C@@]45C[C@@H](O)CC[C@]5(C)[C@H]3CC[C@]12C`, for which the IC50 result in the assay on U-937 [1] (u-937) and in the assay on P19 [2] (p19) was “Not Active” in each case. The result with P19 [3] and in the assay on U-937 [4] was inactive.

Consider `CC(C)CCC[C@@H](C)[C@H]1CC[C@H]2[C@@H]3C[C@@H](NCCCNCCCCNCCCN)[C@@]4(O)C[C@@H](O)CC[C@]4(C)[C@H]3CC[C@]12C`, for which the IC50 entry in the assay on U-937 [1] (u-937) and with P19 [2] (p19) was “Not Active” throughout. Also, the results for the Activity in the assay with P19 [3] and with U-937 [4] were 10 um and less than 5 um, respectively.

As to `NCCCNCCCCNCCCN` [SPERMINE], the IC50 entry in the assay on U-937 [1] (u-937) and with P19 [2] (p19) was “Not Active” each time. Besides, the outcome in the assay with P19 [3] and with U-937 [4] was inactive.

As to `C[C@]12CC[C@H]3[C@@H](C[C@@H]4O[C@@]45C[C@@H](O)CC[C@]35C)[C@@H]1CC[C@@H]2O`, the IC50 result with U-937 [1] (u-937) and with P19 [2] (p19) was “Not Active” in each case. Also, the result with P19 [3] and in the assay with U-937 [4] was inactive.

(Values after ChEMBL document CHEMBL1156107, “Synthesis of new alkylaminooxysterols with potent cell differentiating activities: identification of leads for the treatment of cancer and neurodegenerative diseases” (J Med Chem, 2009).)
